Reference: ChEMBL document CHEMBL2346591, “Oxadiazole-isopropylamides as potent and noncovalent proteasome inhibitors” (J Med Chem, 2013)
Calls of active or inactive are those of the source. No cut-off for these calls is given here.

Tests used:
[1] = Inhibition of chymotrypsin-like activity of rabbit 20s proteasome beta5 subunit using Suc-Leu-Leu-Val-Tyr-AMC as substrate after 1 hr by fluorescence assay; parameters: species or system Oryctolagus cuniculus
[2] = species on record: Oryctolagus cuniculus; experiment: Inhibition of chymotrypsin-like activity of rabbit 20s proteasome beta5 subunit using Suc-Leu-Leu-Val-Tyr-AMC as substrate at 10 uM after 1 hr by fluorescence assay
How it was run: (§1)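 Purified rabbit 20S proteasome at 1 nM, with or without compound, incubated 1 h at 37 °C in 50 mM Tris-HCl pH 7.6 with fluorogenic AMC peptide: 20 µM […] (CT-L), Bz-Val-Gly-Arg-AMC (T-L) or Z-Leu-Leu-Glu-AMC (PGPH-L).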

[3] = system: MDA-MB-468; experiment: Cytotoxicity against human MDA-MB-468 cells assessed as decrease in cell survival after 120 hrs by MTT assay; assay type: functional, cell-based
How it was run: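 MDA-MB-468 cells (DMEM, 10% FBS, penicillin/streptomycin, 37 °C, 5% CO2) attached overnight, then exposed 120 h to varying inhibitor concentrations; medium replaced with complete medium containing 1 mg/ml MTT for 3 h at 37 °C, DMSO solubilisation, absorbance at 540 nm. IC50 from a four-parameter curve fit of % inhibition versus concentration.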

[4] = biological target: T1, Proteasome Macropain subunit MB1 (Homo sapiens) (UniProt P28074); experiment: (§2) Inhibition of chymotrypsin-like activity of proteasome beta5 subunit in human MDA-MB-468 cells using Suc-Leu-Leu-Val-Tyr-AMC as substrate after 2 hrs by fluorescence assay; assay type: cell-based
T1 sequence (whole entry): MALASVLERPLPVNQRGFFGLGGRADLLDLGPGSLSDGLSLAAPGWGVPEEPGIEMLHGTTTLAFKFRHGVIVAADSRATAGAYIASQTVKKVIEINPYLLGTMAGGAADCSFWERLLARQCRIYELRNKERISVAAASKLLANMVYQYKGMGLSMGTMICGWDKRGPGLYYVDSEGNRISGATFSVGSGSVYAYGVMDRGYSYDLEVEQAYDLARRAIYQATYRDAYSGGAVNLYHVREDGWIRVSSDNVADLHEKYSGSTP

[5] = biological target: T2, Proteasome Macropain subunit MB1 (Homo sapiens, UniProt P28074); experiment: as §2; assay type: cell-based
T2 sequence (P28074 whole entry): T1 sequence (whole entry)

[6] = Inhibition of postglutamyl-peptide-hydrolysis-like activity of rabbit 20s proteasome beta1 subunit using benzyloxycarbonyl Z-Leu-Leu-Glu-AMC as substrate after 1 hr by fluorescence assay; parameters: species or system Oryctolagus cuniculus; how it was run: as §1
[7] = Inhibition of trypsin-like activity of rabbit 20s proteasome beta2 subunit using Bz-Val-Gly-Arg-AMC as substrate after 1 hr by fluorescence assay; parameters: species or system Oryctolagus cuniculus; how it was run: as §1
[8] = species on record: Oryctolagus cuniculus; experiment: Reversible inhibition of chymotrypsin-like activity of rabbit 20s proteasome beta5 subunit assessed as residual activity at 10 uM after 2 hrs by dialysis method relative to control
[9] = species on record: Oryctolagus cuniculus; experiment: Reversible inhibition of chymotrypsin-like activity of rabbit 20s proteasome beta5 subunit assessed as residual activity at 10 uM after 20 mins by dialysis method relative to control
[10] = species on record: Oryctolagus cuniculus; experiment: Covalent binding affinity to rabbit 20s proteasome beta5 subunit assessed as modification of TTTLAFK peptide after 30 mins by LC-MS/MS analysis
How it was run: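 Purified rabbit 20S proteasome (1 nM) incubated with inhibitor in 50 mM Tris-HCl pH 7.6 for 30 min at room temperature; acetonitrile added, then trypsin (enzyme:substrate 1:50) digestion for 4 h at 37 °C; peptides concentrated, C18 tip-extracted, then LC/MS-MS checking the N-terminal Thr-1 TTTLAFK peptide for modification versus vehicle (DMSO).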

[11] = species on record: Oryctolagus cuniculus; experiment: Reversible inhibition of chymotrypsin-like activity of rabbit 20s proteasome beta5 subunit at 2.5 uM after 18 hrs by dialysis method

Compound	IC50 [1] [µM]	other results
Cc1ccc(OCC(=O)N(Cc2nc(-c3ccc(C(F)(F)F)cc3)no2)C(C)C)cc1	0.97	–
CC(C)N(Cc1nc(-c2ccccc2)no1)C(=O)COc1ccc(C(=O)O)cc1	–	inhibition [2]: inactive
CC(C)N(Cc1nc(-c2ccccc2)no1)C(=O)COc1ccc2cc(Br)ccc2c1	–	inhibition [2]: inactive
CCCc1ccc(OCC(=O)N(Cc2nc(-c3cnccn3)no2)C(C)C)cc1	0.105	–
CCCCCc1ccc(OCC(=O)N(Cc2nc(-c3cccnc3)no2)C(C)C)cc1	0.12	–
CCCc1ccc(OCC(=O)N(Cc2nc(-c3ncccn3)no2)C(C)C)cc1	1.27	–
CC(C)N(Cc1nc(-c2ccccc2)no1)C(=O)CCc1ccc(C(F)(F)F)cc1	53.5	–
CCN(Cc1nc(-c2ccc(C)cc2)no1)C(=O)COc1ccc(C)cc1	6.04	–
Cc1ccc(OCC(=O)N(Cc2nc(-c3ccc(Cl)cc3)no2)C(C)C)cc1	0.45	–
Cc1cccc(OCC(=O)N(Cc2nc(-c3ccccc3)no2)C(C)C)c1	–	inhibition [2]: inactive
Cc1ccc(CNC(=O)N(Cc2nc(-c3ccccc3)no2)C(C)C)cc1	–	inhibition [2]: inactive
CC(C)N(Cc1nc(-c2ccccc2)no1)C(=O)COc1ccc(F)cc1	10.1	–
CC(C)N(Cc1nc(-c2cccnc2)no1)C(=O)COc1ccc(O)cc1	0.98	–
CC(C)N(Cc1nc(-c2ccccc2)no1)C(=O)COc1ccc(C(=O)OC(C)(C)C)cc1	–	inhibition [2]: inactive
Cc1ccc(OCC(=O)N(Cc2nc(-c3ccc(C)cc3)no2)C2CC2)cc1	–	inhibition [2]: inactive
Cc1ccc(OCC(=O)N(Cc2nc(-c3ccc(C)cc3)no2)C(C)C)cc1	0.6	Activity [3]: Active; inhibition [4]: Dose-dependent effect; IC50 [5]: 3.5 µM; IC50 [6]: > 100 µM; IC50 [7]: > 100 µM; Activity [8]: 100%; Activity [9]: > 70%; Activity [10]: inactive
CC(C)N(Cc1nc(-c2ccccc2)no1)C(=O)COc1ccccc1	6.2	–

Compound	IC50 [1] [µM]	other results
CC(=O)N[C@@H](CSC(=O)[C@]1([C@@H](O)C(C)C)NC(=O)[C@H](C)[C@@H]1O)C(=O)O	–	inhibition [11]: inactive; Activity [10]: Active
Cc1ccccc1OCC(=O)N(Cc1nc(-c2ccccc2)no1)C(C)C	–	inhibition [2]: inactive
Cc1ccc(OCC(=O)N(Cc2nc(-c3ccc(C)cc3)no2)C(C)(C)C)cc1	–	inhibition [2]: inactive
CCc1ccc(OCC(=O)N(Cc2nc(-c3cccnc3)no2)C(C)C)cc1	0.099	–
Cc1ccc(OCC(=O)N(Cc2nc(-c3ccccc3)no2)C(C)C)cn1	4	–
CC(C)N(Cc1nc(-c2cccnc2)no1)C(=O)COc1ccc(C(C)(C)C)cc1	46.5	–
CC(C)N(Cc1nc(-c2ccc(C(F)(F)F)cc2)no1)C(=O)COc1ccc(C(F)(F)F)cc1	2.53	–
CC(C)N(Cc1nc(-c2ccccc2)no1)C(=O)COc1ccc(-c2ccccc2)cc1	–	inhibition [2]: inactive
Cc1ccc(OCC(=O)NCc2nc(-c3ccc(C)cc3)no2)cc1	–	inhibition [2]: inactive
CCc1ccc(OCC(=O)N(Cc2nc(-c3ccccc3)no2)C(C)C)cc1	0.26	–
CC(C)N(Cc1nc(-c2cccnc2)no1)C(=O)c1cc2ccccc2o1	0.379	–
CC(C)N(Cc1nc(-c2ccccc2)no1)C(=O)COc1ccc(Cl)cc1	0.51	–
CC(C)N(Cc1nc(-c2cccnc2)no1)C(=O)COc1ccccc1	2.71	–
Cc1ccc(OCC(=O)N(CCc2nc(-c3ccccc3)no2)C(C)C)cc1	–	inhibition [2]: inactive
CC(C)N(Cc1nc(-c2cccnc2)no1)C(=O)COc1ccc(F)cc1	1.93	–
CC(C)N(Cc1nc(-c2ccccc2)no1)C(=O)COc1ccc(C(F)(F)F)cc1	0.43	–

Further lines, with some results ahead:

IC50 [1] [µM]	Compound	other results
1.36	CC(C)N(Cc1nc(-c2cccnc2)no1)C(=O)COc1ccc(C2CCCCC2)cc1	–
11.2	CC(C)N(Cc1nc(-c2ccc(C(F)(F)F)cc2)no1)C(=O)COc1ccccc1	–
0.37	Cc1ccc(OCC(=O)N(Cc2nc(-c3ccncc3)no2)C(C)C)cc1	–
29.9	Cc1ccc(OCC(=O)N(C)Cc2nc(-c3ccc(C)cc3)no2)cc1	–
5.67	Cc1ccc(NCC(=O)N(Cc2nc(-c3ccccc3)no2)C(C)C)cc1	–
0.14	CC(C)N(Cc1nc(-c2cccnc2)no1)C(=O)COc1ccc(Cl)cc1	–
0.31	Cc1ccc(OCC(=O)N(Cc2nc(-c3ccccc3)no2)C(C)C)cc1	–
1.41	CC(C)N(Cc1nc(-c2ccc(C(F)(F)F)cc2)no1)C(=O)COc1ccc(Cl)cc1	–
0.14	CC(C)Cc1ccc(OCC(=O)N(Cc2nc(-c3cccnc3)no2)C(C)C)cc1	–
0.027	CCCc1ccc(OCC(=O)N(Cc2nc(-c3cccnc3)no2)C(C)C)cc1	Activity [3]: Active; IC50 [6]: > 100 µM; IC50 [7]: > 100 µM
3.75	Cc1ccc(OCC(=O)N(Cc2nc(-c3ccccn3)no2)C(C)C)cc1	–
2.37	Cc1ccc(OCC(=O)N(Cc2nc(-c3ccc(C)cc3)no2)CC(C)C)cc1	–
0.039	CCCCc1ccc(OCC(=O)N(Cc2nc(-c3cccnc3)no2)C(C)C)cc1	–
1.12	Cc1ccc(-c2noc(CN(C(=O)COc3ccc(Cl)cc3)C(C)C)n2)cc1	–
10.1	CC(C)N(Cc1nc(-c2ccccc2)no1)C(=O)COc1ccc(O)cc1	–
0.44	CC(C)c1ccc(OCC(=O)N(Cc2nc(-c3cccnc3)no2)C(C)C)cc1	–
8.5	Cc1ccc(-c2noc(CN(C(=O)COc3ccccc3)C(C)C)n2)cc1	–
0.94	CC(C)N(Cc1nc(-c2ccc(Cl)cc2)no1)C(=O)COc1ccc(C(F)(F)F)cc1	–
0.22	Cc1ccc(OCC(=O)N(Cc2nc(-c3cccnc3)no2)C(C)C)cc1	–
1.08	Cc1ccc(-c2noc(CN(C(=O)COc3ccc(C(F)(F)F)cc3)C(C)C)n2)cc1	–
0.107	CCCCc1ccc(OCC(=O)N(Cc2nc(-c3cnccn3)no2)C(C)C)cc1	–
0.273	CCCc1ccc(OCC(=O)N(Cc2nc(-c3ccc(C)cc3)no2)C(C)C)cc1	–
1.07	CC(C)N(Cc1nc(-c2ccc(Cl)cc2)no1)C(=O)COc1ccc(Cl)cc1	–
0.43	CCCCCCc1ccc(OCC(=O)N(Cc2nc(-c3cccnc3)no2)C(C)C)cc1	–
